According to ChEMBL document CHEMBL1926614, “Substituted thiazoles V. synthesis and antitumor activity of novel thiazolo[2,3-b]quinazoline and pyrido[4,3-d]thiazolo[3,2-a]pyrimidine analogues” (2012):

Key:
Assay type in all cases: functional
KM12 = assay: Growth inhibition of human KM12 cells at 10 uM after 48 hrs by coulter counting; details: KM12, 48 h, read-out: GI
Summary of the method: (§1)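 Single-dose primary screen across the full NCI 60-cell-line panel. Stocks were made in DMSO and diluted in PBS to a final DMSO below 1%. Cultures at 6 × 10⁴ cells/ml were run in duplicate wells alongside PBS/DMSO vehicle controls at 37 °C in humidified 5% CO₂. Data were expressed as percent growth of treated cells.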

SK-MEL-28 = assay: Growth inhibition of human SK-MEL-28 cells at 10 uM after 48 hrs by coulter counting; details: SK-MEL-28, 48 h, read-out: GI; summary of the method: as §1
M14 = assay: Growth inhibition of human M14 cells at 10 uM after 48 hrs by coulter counting; details: M14, 48 h, read-out: GI; summary of the method: as §1
NCI-H23 = assay: Growth inhibition of human NCI-H23 cells at 10 uM after 48 hrs by coulter counting; details: NCI-H23, 48 h, read-out: GI; summary of the method: as §1
NCI-H522 = assay: Growth inhibition of human NCI-H522 cells at 10 uM after 48 hrs by coulter counting; details: NCI-H522, 48 h, read-out: GI; summary of the method: as §1
LOX IMVI = assay: Growth inhibition of human LOXIMVI cells at 10 uM after 48 hrs by coulter counting; details: read-out: GI; summary of the method: as §1
NCI/ADR-RES = assay: Growth inhibition of human NCI/ADR-RES cells at 10 uM after 48 hrs by coulter counting; details: read-out: GI; summary of the method: as §1
HL-60(TB) = assay: Growth inhibition of human HL-60(TB) cells at 10 uM after 48 hrs by coulter counting; details: HL-60, 48 h, read-out: GI
Summary of the method: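 Test compound was dissolved in DMSO and diluted in phosphate-buffered saline to a final DMSO level below 1%. Dilutions were plated in duplicate with cell culture at 6 × 10⁴ cells/ml. Vehicle controls held PBS and DMSO at matching dilutions. Incubation was at 37 °C, humidified, under 5% CO₂. Data were reported as percent growth of treated cells.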

HT-29 = assay: Growth inhibition of human HT-29 cells at 10 uM after 48 hrs by coulter counting; details: HT-29, 48 h, read-out: GI; summary of the method: as §1
HCC 2998 = assay: Growth inhibition of human HCC2998 cells at 10 uM after 48 hrs by coulter counting; details: HCC 2998, 48 h, read-out: GI; summary of the method: as §1
UACC-257 = assay: Growth inhibition of human UACC257 cells at 10 uM after 48 hrs by coulter counting; details: UACC-257, 48 h, read-out: GI
Summary of the method: (§2)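 Single-dose screen in the NCI 60 human tumor cell line panel (nine subpanels). Compounds dissolved in DMSO and diluted in phosphate buffered saline, keeping final DMSO below 1%. Added in duplicate wells to cells at 6 × 10⁴ cells/ml. Controls held PBS and DMSO at matching dilutions. Incubated at 37 °C, humidified, 5% CO₂. Reported as percent growth of treated cells.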

SK-MEL-2 = assay: Growth inhibition of human SK-MEL-2 cells at 10 uM after 48 hrs by coulter counting; details: SK-MEL-2, 48 h, read-out: GI; summary of the method: as §1
EKVX = assay: Growth inhibition of human EKVX cells at 10 uM after 48 hrs by coulter counting; details: read-out: GI; summary of the method: as §1
UACC-62 = assay: Growth inhibition of human UACC62 cells at 10 uM after 48 hrs by coulter counting; details: UACC-62, 48 h, read-out: GI; summary of the method: as §2
K562 = assay: Growth inhibition of human K562 cells at 10 uM after 48 hrs by coulter counting; details: K562, 48 h, read-out: GI; summary of the method: as §1
MOLT-4 = assay: Growth inhibition of human MOLT4 cells at 10 uM after 48 hrs by coulter counting; details: MOLT-4, 48 h, read-out: GI; summary of the method: as §1
MCF7 = assay: Growth inhibition of human MCF7 cells at 10 uM after 48 hrs by coulter counting; details: MCF7, 48 h, read-out: GI; summary of the method: as §1
SF-539 = assay: Growth inhibition of human SF539 cells at 10 uM after 48 hrs by coulter counting; details: SF-539, 48 h, read-out: GI; summary of the method: as §1
MDA-MB-435 = assay: Growth inhibition of human MDA-MB-435 cells at 10 uM after 48 hrs by coulter counting; details: MDA-MB-435, 48 h, read-out: GI; summary of the method: as §1
OVCAR-4 = assay: Growth inhibition of human OVCAR4 cells at 10 uM after 48 hrs by coulter counting; details: OVCAR-4, 48 h, read-out: GI; summary of the method: as §1
IGROV-1 = assay: Growth inhibition of human IGROV1 cells at 10 uM after 48 hrs by coulter counting; details: IGROV-1, 48 h, read-out: GI; summary of the method: as §1
[1] = Growth inhibition of human NCI-322M cells at 10 uM after 48 hrs by coulter counting; details: read-out: GI; summary of the method: as §1
A498 = assay: Growth inhibition of human A498 cells at 10 uM after 48 hrs by coulter counting; details: A498, 48 h, read-out: GI; summary of the method: as §1
CAKI-1 = assay: Growth inhibition of human Caki1 cells at 10 uM after 48 hrs by coulter counting; details: CAKI-1, 48 h, read-out: GI; summary of the method: as §1
UO-31 = assay: Growth inhibition of human UO31 cells at 10 uM after 48 hrs by coulter counting; details: UO-31, 48 h, read-out: GI; summary of the method: as §2
BT-549 = assay: Growth inhibition of human BT549 cells at 10 uM after 48 hrs by coulter counting; details: BT-549, 48 h, read-out: GI; summary of the method: as §1
NCI-H226 = assay: Growth inhibition of human NCI-H226 cells at 10 uM after 48 hrs by coulter counting; details: NCI-H226, 48 h, read-out: GI; summary of the method: as §1
HOP-62 = assay: Growth inhibition of human HOP62 cells at 10 uM after 48 hrs by coulter counting; details: HOP-62, 48 h, read-out: GI; summary of the method: as §1
U-251 = assay: Growth inhibition of human U251 cells at 10 uM after 48 hrs by coulter counting; details: U-251, 48 h, read-out: GI; summary of the method: as §2
RPMI-8226 = assay: Growth inhibition of human RPMI8226 cells at 10 uM after 48 hrs by coulter counting; details: RPMI-8226, 48 h, read-out: GI; summary of the method: as §1
SF-295 = assay: Growth inhibition of human SF295 cells at 10 uM after 48 hrs by coulter counting; details: SF-295, 48 h, read-out: GI; summary of the method: as §1
SK-MEL-5 = assay: Growth inhibition of human SK-MEL-5 cells at 10 uM after 48 hrs by coulter counting; details: SK-MEL-5, 48 h, read-out: GI; summary of the method: as §1
SNB-75 = assay: Growth inhibition of human SNB75 cells at 10 uM after 48 hrs by coulter counting; details: SNB-75, 48 h, read-out: GI; summary of the method: as §1
T47D = assay: Growth inhibition of human T47D cells at 10 uM after 48 hrs by coulter counting; details: read-out: GI; summary of the method: as §2
CCRF-CEM = assay: Growth inhibition of human CCRF-CEM cells at 10 uM after 48 hrs by coulter counting; details: read-out: GI; summary of the method: as §1
DU-145 = assay: Growth inhibition of human DU145 cells at 10 uM after 48 hrs by coulter counting; details: DU-145, 48 h, read-out: GI; summary of the method: as §1
NCI-H460 = assay: Growth inhibition of human NCI-H460 cells at 10 uM after 48 hrs by coulter counting; details: NCI-H460, 48 h, read-out: GI; summary of the method: as §1
SNB-19 = assay: Growth inhibition of human SNB19 cells at 10 uM after 48 hrs by coulter counting; details: SNB-19, 48 h, read-out: GI; summary of the method: as §1
SF-268 = assay: Growth inhibition of human SF268 cells at 10 uM after 48 hrs by coulter counting; details: SF-268, 48 h, read-out: GI; summary of the method: as §1
A549 = assay: Growth inhibition of human A549 cells at 10 uM after 48 hrs by coulter counting; details: A549, 48 h, read-out: GI; summary of the method: as §1
HCT-116 = assay: Growth inhibition of human HCT116 cells at 10 uM after 48 hrs by coulter counting; details: HCT-116, 48 h, read-out: GI; summary of the method: as §1
ACHN = assay: Growth inhibition of human ACHN cells at 10 uM after 48 hrs by coulter counting; details: read-out: GI; summary of the method: as §1

Compound C1=CN2C(=NC3=C(CCC/C3=C\c3ccccc3)C2c2ccccc2)S1 (configuration not stated) has an inhibition of growth at 10 µM (KM12) of over 10%, an inhibition of growth at 10 µM (SK-MEL-28) of over 10% and an inhibition of growth at 10 µM (M14) of over 10%. The inhibition of growth at 10 µM (NCI-H23) was over 10%, the inhibition of growth at 10 µM (NCI-H522) was over 10% and the inhibition of growth at 10 µM (LOX IMVI) was over 10%. It also gave an inhibition of growth at 10 µM (NCI/ADR-RES) of over 10%, an inhibition of growth at 10 µM (HL-60(TB)) of over 10% and an inhibition of growth at 10 µM (HT-29) of over 10%. The inhibition of growth at 10 µM (HCC 2998) was over 10%, the inhibition of growth at 10 µM (UACC-257) was over 10% and the inhibition of growth at 10 µM (SK-MEL-2) was over 10%. The inhibition of growth at 10 µM (EKVX) was over 10%, the inhibition of growth at 10 µM (UACC-62) was over 10% and the inhibition of growth at 10 µM (K562) was over 10%. It also gave an inhibition of growth at 10 µM (MOLT-4) of over 10%, an inhibition of growth at 10 µM (MCF7) of over 10% and an inhibition of growth at 10 µM (SF-539) of over 10%. The inhibition of growth at 10 µM (MDA-MB-435) was over 10%, the inhibition of growth at 10 µM (OVCAR-4) was over 10% and the inhibition of growth at 10 µM (IGROV-1) was over 10%. For the same compound, the inhibition of growth at 10 µM [1] was over 10%, the inhibition of growth at 10 µM (A498) was over 10% and the inhibition of growth at 10 µM (CAKI-1) was over 10%. It also gave an inhibition of growth at 10 µM (UO-31) of 21.4%, an inhibition of growth at 10 µM (BT-549) of over 10% and an inhibition of growth at 10 µM (NCI-H226) of over 10%. The inhibition of growth at 10 µM (HOP-62) was over 10%, the inhibition of growth at 10 µM (U-251) was over 10% and the inhibition of growth at 10 µM (RPMI-8226) was over 10%. For the same compound, the inhibition of growth at 10 µM (SF-295) was over 10%, the inhibition of growth at 10 µM (SK-MEL-5) was over 10% and the inhibition of growth at 10 µM (SNB-75) was over 10%. It also gave an inhibition of growth at 10 µM (T47D) of over 10%, an inhibition of growth at 10 µM (CCRF-CEM) of over 10% and an inhibition of growth at 10 µM (DU-145) of over 10%. It also gave an inhibition of growth at 10 µM (NCI-H460) of over 10%, an inhibition of growth at 10 µM (SNB-19) of over 10% and an inhibition of growth at 10 µM (SF-268) of over 10%. The inhibition of growth at 10 µM (A549) was over 10%, the inhibition of growth at 10 µM (HCT-116) was over 10% and the inhibition of growth at 10 µM (ACHN) was over 10%.
